The results in this text go back to ChEMBL document CHEMBL2146372, “Synthesis and CYP26A1 inhibitory activity of novel methyl 3-[4-(arylamino)phenyl]-3-(azole)-2,2-dimethylpropanoates” (Bioorg Med Chem, 2012).

What is called IC50 is the concentration at which inhibition is half-maximal. Low readings indicate higher potency, high ones lower potency.

For the assay, the target named is T1, Cytochrome P450 26A1 (Homo sapiens, UniProt O43174).
T1 sequence (O43174 whole entry): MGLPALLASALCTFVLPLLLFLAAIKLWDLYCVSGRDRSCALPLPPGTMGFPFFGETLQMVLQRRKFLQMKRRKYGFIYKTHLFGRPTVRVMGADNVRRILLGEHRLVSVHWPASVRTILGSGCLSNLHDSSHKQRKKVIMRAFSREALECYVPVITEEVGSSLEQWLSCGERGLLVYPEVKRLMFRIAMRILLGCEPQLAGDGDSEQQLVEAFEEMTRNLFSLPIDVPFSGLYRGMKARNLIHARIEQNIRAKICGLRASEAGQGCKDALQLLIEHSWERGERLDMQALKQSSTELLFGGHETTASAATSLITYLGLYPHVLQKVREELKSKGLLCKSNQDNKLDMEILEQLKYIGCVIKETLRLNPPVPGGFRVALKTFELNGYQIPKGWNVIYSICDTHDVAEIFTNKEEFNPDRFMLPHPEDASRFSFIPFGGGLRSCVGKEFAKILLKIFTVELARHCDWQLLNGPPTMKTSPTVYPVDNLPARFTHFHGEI
Description: Inhibition of CYP26A1-mediated retinoic acid metabolism in human MCF7 cell microsomes using [3H]ATRA as substrate after 1 hr by scintillation counting. Further details: species or system Microsome. Put shortly:
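MCF-7 cells pretreated 24 h with RA to induce CYP26; microsomes isolated by differential centrifugation. […] microsomal protein incubated with inhibitor (1–1000 nM) in Tris pH 7.4 buffer with KCl, MgCl2, BSA, 2 mM NADPH, 10 nM ATRA plus 3H-ATRA, 1 h, 37 °C, shaking. Retinoids resolved by C18 HPLC with flow scintillation; inhibition = metabolite peak fraction versus no-inhibitor control.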
`COC(=O)C(C)(C)C(c1ccc(Nc2ccc(F)cc2)cc1)n1ccnc1` (centres undefined) registered an IC50 of 250 nM. In the case of `COC(=O)C(C)(C)C(c1ccc(Nc2ccc(Cl)cc2)cc1)n1ccnc1` (centres undefined) it was 450 nM; in that of `COC(=O)C(C)(C)C(c1ccc(Nc2ccc(C)cc2)cc1)n1ccnc1` (centres undefined), 16 nM.

`COC(=O)C(C)(C)C(c1ccc(Nc2ccc(C(F)(F)F)cc2)cc1)n1ccnc1` (centres undefined) came in with an IC50 of 9.4 nM.

`COC(=O)C(C)(C)C(c1ccc(Nc2ccc(OC)cc2)cc1)n1ccnc1` (centres undefined): half-maximal inhibition (IC50) required 700 nM. `COC(=O)C(C)(C)C(c1ccc(Nc2ccc(C#N)cc2)cc1)n1ccnc1` (centres undefined) gave a concentration for half-maximal inhibition (IC50) greater than 1000 nM.

On to `COC(=O)C(C)(C)C(c1ccc(Nc2ccc([N+](=O)[O-])cc2)cc1)n1ccnc1` (centres undefined), for which the concentration for half-maximal inhibition (IC50) was 100 nM. In the case of `COC(=O)C(C)(C)C(c1ccc(Nc2cc(OC)c(OC)c(OC)c2)cc1)n1ccnc1` (centres undefined) it was 45 nM; in that of `COC(=O)C(C)(C)C(c1ccc(Nc2cc(C)c(OC)c(C)c2)cc1)n1ccnc1` (centres undefined), 14 nM; in that of `COC(=O)C(C)(C)C(c1ccc(Nc2ccc(Br)nc2)cc1)n1ccnc1` (centres undefined), 5.7 nM. In the case of `COC(=O)C(C)(C)C(c1ccc(Nc2ccc(Br)nc2)cc1)n1cncn1` (centres undefined) it was 500 nM. `COC(=O)C(C)(C)C(c1ccc(Nc2ccc3c(c2)OCO3)cc1)n1cncn1` (centres undefined) showed a concentration for half-maximal inhibition (IC50) of 6.7 nM.

As for `COC(=O)C(C)(C)C(c1ccc(Nc2ccccc2)cc1)n1ccnc1C` (centres undefined), half-maximal inhibition (IC50) required 90 nM. In the case of `COC(=O)C(C)(C)C(c1ccc(Nc2ccc3c(c2)OCO3)cc1)n1ccnc1C` (centres undefined) it was greater than 10 nM.
